Calls of active or inactive are those of the source. The calls are words filed in the database; no cut-off is given here.
Assays:
M21 [1] = test: Cell cycle arrest in human M21 cells assessed as accumulation at S phase at 5 times IC50 after 24 hrs using propidium iodide staining by flow cytometric analysis (reference value: 30%); assay type: functional
CEM-VLB = test: Resistant ratio of IC50 for multidrug-resistant human CEM-VLB cells to IC50 for human CEM cells; assay type: functional
How it was run: (§1)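 Ratio of the IC50 in the resistant line (CEM-VLB, CHO-TAX 5-6 or CHO-VV 3-2) to the IC50 in its parental line (CEM or CHO).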

M21 [2] = test: Antiproliferative activity against human M21 cells after 48 hrs by sulforhodamine B assay; assay type: functional, cell-based; details: M21, 48 h
[3] = Toxicity against fertilized chicken embryo assessed as mortality at 10 ug per egg, iv by CAM assay; assay type: organism-based, Gallus gallus; details: in vivo
How it was run: (§2)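 Fertilized chicken eggs incubated 10 days with automatic turning, then static. HT-1080 cells (3.5 × 10^5 cells/egg) grafted onto exposed CAM. On day 11, drug in DMSO diluted into cremophor/ethanol/PBS (6.25/6.25/87.5 v/v) excipient, DMSO below 0.5%, 100 μL injected iv into 10-12 eggs. Eggs incubated to day 17, dead embryos counted. Untreated eggs used for normalization. Two independent experiments, at least 10 eggs each.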

CCRF-CEM = test: Antiproliferative activity against human CEM cells after 48 hrs by sulforhodamine B assay; assay type: functional, cell-based
M21 [4] = test: Cell cycle arrest in human M21 cells assessed as accumulation at G0/G1 phase at 5 times IC50 after 24 hrs using propidium iodide staining by flow cytometric analysis (reference value: 61%); assay type: functional
CHO-TAX 5-6 [5] = test: Resistant ratio of IC50 for paclitaxel-resistant CHO-TAX 5-6 cells to IC50 for CHO cells; assay type: functional, Cricetulus griseus; how it was run: as §1
CHO-VV 3-2 = test: Antiproliferative activity against colchicine- and vinblastine-resistant CHO-VV 3-2 cells after 48 hrs by sulforhodamine B assay; details: Cricetulus griseus, CHO-VV 3-2, 48 h
MCF7 = test: Antiproliferative activity against human MCF7 cells after 48 hrs by sulforhodamine B assay; assay type: functional, cell-based; details: MCF7, 48 h
M21 [6] = test: Cell cycle arrest in human M21 cells assessed as accumulation at G2/M phase at 5 times IC50 after 24 hrs using propidium iodide staining by flow cytometric analysis (reference value: 9%); assay type: functional
[7] = Antiproliferative activity against multidrug-resistant human CEM/VLB cells after 48 hrs by sulforhodamine B assay; assay type: functional
L1210 = test: Antiproliferative activity against mouse L1210 cells after 48 hrs by sulforhodamine B assay; assay type: functional, cell-based; details: L1210, 48 h
K562 = test: Antiproliferative activity against human K562 cells after 48 hrs by sulforhodamine B assay; assay type: functional, cell-based; details: K562, 48 h
MDA-MB-231 [8] = test: Displacement of N,N'-ethylenebis(iodoacetamide) from colchicine-binding site of beta-tubulin in human MDA-MB-231 cells at 1000 times IC50 preincubated for after 2 hrs before N,N'-ethylenebis(iodoacetamide) addition measured after 1.5 hrs by chemiluminescence assay; assay type: cell-based
How it was run: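 EBI (100 μM final) added for 1.5 h at 37 °C; controls received 0.5% DMSO. Lysates (20 μg protein) run on 10% SDS-PAGE and blotted with anti-β-tubulin (TUB 2.1). β-tubulin–EBI adduct band detected by ECL.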

HT-1080 [9] = test: Antivasculogenic activity against human HT1080 cells xenografted in chicken chorioallantoic membrane assessed as inhibition of tumor growth at 10 ug per egg, iv measured on day 14 by CAM assay; assay type: functional; set-up: scale not given: the % may be the effect or the level left
SK-OV-3 = test: Antiproliferative activity against human SKOV3 cells after 48 hrs by sulforhodamine B assay; assay type: functional, cell-based; details: SK-OV-3, 48 h
CHO = test: Antiproliferative activity against CHO cells after 48 hrs by sulforhodamine B assay; assay type: functional, cell-based; details: Cricetulus griseus
HT-1080 [10] = test: Antiproliferative activity against human HT1080 cells after 48 hrs by sulforhodamine B assay; assay type: functional, cell-based; details: HT-1080, 48 h
DU-145 = test: Antiproliferative activity against human DU145 cells after 48 hrs by sulforhodamine B assay; assay type: functional, cell-based; details: DU-145, 48 h
HT-29 = test: Antiproliferative activity against human HT-29 cells after 48 hrs by sulforhodamine B assay; assay type: functional, cell-based; details: HT-29, 48 h
MDA-MB-231 [11] = test: Antiproliferative activity against human MDA-MB-231 cells after 48 hrs by sulforhodamine B assay; assay type: functional, cell-based; details: MDA-MB-231, 48 h
[12] = Antiproliferative activity against mouse P388D1 cells after 48 hrs by sulforhodamine B assay; assay type: functional, cell-based; details: P388D1, 48 h
M21 [13] = test: Disruption of cytoskeleton microtubule structure of human M21 cells at 5 times IC50 after 16 hrs by indirect immunofluorescence assay; assay type: functional, cell-based
How it was run: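 Fixed in 3.7% formaldehyde, permeabilized with saponin, and stained with anti-β-tubulin (TUB 2.1), Alexa-488 secondary and DAPI. Microtubule structure scored by fluorescence microscopy.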

CHO-TAX 5-6 [14] = test: Antiproliferative activity against paclitaxel-resistant CHO-TAX 5-6 cells after 48 hrs by sulforhodamine B assay; assay type: functional, cell-based; details: Cricetulus griseus, CHO-TAX 5-6, 48 h
[15] = Antiproliferative activity against mouse B16F0 cells after 48 hrs by sulforhodamine B assay; assay type: functional, cell-based; details: B16F0, 48 h
[16] = Toxicity against fertilized chicken embryo assessed as mortality at 3 ug per egg, iv by CAM assay; assay type: organism-based, Gallus gallus; details: in vivo, read-out: Activity; how it was run: as §2
HT-1080 [17] = test: Antivasculogenic activity against human HT1080 cells xenografted in chicken chorioallantoic membrane assessed as inhibition of tumor growth at 3 ug per egg, iv measured on day 14 by CAM assay; assay type: functional

SMILES: COc1ccc(OS(=O)(=O)c2ccc(N3CCNC3=O)cc2)cc1
- Activity (M21 [1]): 5%
- Ratio IC50 (CEM-VLB): 1.3
- IC50 (M21 [2]): 0.098 µM
- Activity [3]: Active
- IC50 (CCRF-CEM): 0.25 µM
- Activity (M21 [4]): 0%
- Ratio IC50 (CHO-TAX 5-6 [5]): 0.83
- IC50 (CHO-VV 3-2): 0.25 µM
- IC50 (MCF7): 0.16 µM
- Activity (M21 [6]): 95%
- IC50 [7]: 0.32 µM
- IC50 (L1210): 0.25 µM
- IC50 (K562): 0.24 µM
- inhibition (MDA-MB-231 [8]): Active
- Activity (HT-1080 [9]): 13%
- IC50 (SK-OV-3): 0.32 µM
- IC50 (CHO): 0.24 µM
- IC50 (HT-1080 [10]): 0.24 µM
- IC50 (DU-145): 0.65 µM
- IC50 (HT-29): 0.13 µM
- IC50 (MDA-MB-231 [11]): 0.76 µM
- IC50 [12]: 0.26 µM
- Activity (M21 [13]): Active
- IC50 (CHO-TAX 5-6 [14]): 0.2 µM
- IC50 [15]: 0.51 µM

SMILES: O=C1NCCN1c1ccc(S(=O)(=O)Oc2ccc(F)cc2)cc1
- Activity (M21 [1]): 21%
- Ratio IC50 (CEM-VLB): 1.4
- IC50 (M21 [2]): 0.089 µM
- IC50 (CCRF-CEM): 0.2 µM
- Activity (M21 [4]): 51%
- Ratio IC50 (CHO-TAX 5-6 [5]): 0.37
- IC50 (CHO-VV 3-2): 0.26 µM
- IC50 (MCF7): 0.17 µM
- Activity (M21 [6]): 28%
- IC50 [7]: 0.27 µM
- IC50 (L1210): 0.14 µM
- IC50 (K562): 0.18 µM
- inhibition (MDA-MB-231 [8]): Active
- IC50 (SK-OV-3): 0.21 µM
- IC50 (CHO): 0.23 µM
- IC50 (HT-1080 [10]): 0.19 µM
- mortality [16]: 29%
- IC50 (DU-145): 0.55 µM
- IC50 (HT-29): 0.12 µM
- IC50 (MDA-MB-231 [11]): 0.36 µM
- IC50 [12]: 0.24 µM
- Activity (HT-1080 [17]): inactive
- Activity (M21 [13]): Active
- IC50 (CHO-TAX 5-6 [14]): 0.086 µM
- IC50 [15]: 0.25 µM

SMILES: O=C1NCCN1c1ccc(S(=O)(=O)Oc2cc(Cl)cc(Cl)c2)cc1
- Activity (M21 [1]): 20%
- Ratio IC50 (CEM-VLB): 1.2
- IC50 (M21 [2]): 0.0082 µM
- IC50 (CCRF-CEM): 0.016 µM
- Activity (M21 [4]): 1%
- Ratio IC50 (CHO-TAX 5-6 [5]): 0.36
- IC50 (CHO-VV 3-2): 0.02 µM
- IC50 (MCF7): 0.018 µM
- Activity (M21 [6]): 79%
- IC50 [7]: 0.019 µM
- IC50 (L1210): 0.0096 µM
- IC50 (K562): 0.0072 µM
- inhibition (MDA-MB-231 [8]): Active
- IC50 (SK-OV-3): 0.016 µM
- IC50 (CHO): 0.017 µM
- IC50 (HT-1080 [10]): 0.018 µM
- mortality [16]: 29%
- IC50 (DU-145): 0.066 µM
- IC50 (HT-29): 0.01 µM
- IC50 (MDA-MB-231 [11]): 0.026 µM
- IC50 [12]: 0.0074 µM
- Activity (HT-1080 [17]): inactive
- Activity (M21 [13]): Active
- IC50 (CHO-TAX 5-6 [14]): 0.0061 µM
- IC50 [15]: 0.041 µM

SMILES: CCOc1cccc(OS(=O)(=O)c2ccc(N3CCNC3=O)cc2)c1
- Activity (M21 [1]): 20%
- Ratio IC50 (CEM-VLB): 1.6
- IC50 (M21 [2]): 0.012 µM
- IC50 (CCRF-CEM): 0.02 µM
- Activity (M21 [4]): 2%
- Ratio IC50 (CHO-TAX 5-6 [5]): 0.38
- IC50 (CHO-VV 3-2): 0.039 µM
- IC50 (MCF7): 0.019 µM
- Activity (M21 [6]): 78%
- IC50 [7]: 0.032 µM
- IC50 (L1210): 0.019 µM
- IC50 (K562): 0.018 µM
- inhibition (MDA-MB-231 [8]): Active
- IC50 (SK-OV-3): 0.042 µM
- IC50 (CHO): 0.032 µM
- IC50 (HT-1080 [10]): 0.034 µM
- mortality [16]: 13%
- IC50 (DU-145): 0.072 µM
- IC50 (HT-29): 0.018 µM
- IC50 (MDA-MB-231 [11]): 0.055 µM
- IC50 [12]: 0.02 µM
- Activity (HT-1080 [17]): Active
- Activity (M21 [13]): Active
- IC50 (CHO-TAX 5-6 [14]): 0.012 µM
- IC50 [15]: 0.065 µM

— ChEMBL document CHEMBL1799919, “Design, synthesis, biological evaluation, and structure-activity relationships of substituted phenyl 4-(2-oxoimidazolidin-1-yl)benzenesulfonates as new tubulin inhibitors mimicking combretastatin A-4” (J Med Chem, 2011)
